# ChEMBL document CHEMBL3817728, “Synthesis, Evaluation, and Mechanism Study of Novel Indole-Chalcone Derivatives Exerting Effective Antitumor Activity Through Microtubule Destabilization in Vitro and in Vivo” (J Med Chem, 2016)
# The source made the active and inactive calls. The calls are words filed in the database; no cut-off is given here.
# Legend:
# [1] = Selectivity ratio of IC50 for human MCF10A cells to IC50 for human A549 cells; assay type: ADME, cell-based; conditions: MCF10A cells versus A549 cells, read-out: Ratio IC50
# Summary of the method: (§1)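 Selectivity ratio = IC50 in normal cells / IC50 in A549; IC50 values mean ± SE from dose-response curves of at least three independent experiments. HUVECs kept quiescent in endothelial cell medium with 0.5% fetal calf serum, no growth factor.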
# [2] = test system: A549; assay: Induction of apoptosis in human A549 cells assessed as viable cells at 10 nM after 24 hrs by annexin V-FITC/propidium iodide staining-based flow cytometric method (reference value: 98.9%); assay type: functional; conditions: A549, 24 h, read-out: Activity
# Summary of the method: (§2)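 A549 cells exposed 24 h or 48 h at indicated concentrations, then trypsinized, harvested and stained with Annexin V-FITC and PI; flow cytometry quadrants scored as necrotic (upper left), late apoptotic (upper right), live (bottom left) and early apoptotic (bottom right). Five independent experiments, representative shown.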
# [3] = test system: A549; assay: Disruption of mitochondrial membrane potential in human A549 cells at 1 to 10 nM after 24 hrs by JC1/Hoechst 33342 staining-based laser scanning confocal microscopy; assay type: functional, cell-based
# Summary of the method: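 After 24 h compound treatment, A549 cells were incubated with JC-1 for 30 min and visualized by laser scanning confocal microscopy.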
# [4] = test system: A549; assay: Induction of apoptosis in human A549 cells assessed as early apoptotic cells at 10 nM after 48 hrs by annexin V-FITC/propidium iodide staining-based flow cytometric method (reference value: 1.95%); assay type: functional
# [5] = Cytotoxicity against human MCF10A cells assessed as growth inhibition after 48 hrs by MTT assay; assay type: cell-based; conditions: MCF-10A
# Summary of the method: (§3)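 Non-tumorigenic cells given 48 h compound exposure, and viability read by MTT. IC50 is mean ± SE from dose-response curves of at least three independent experiments. HUVECs were kept quiescent in endothelial cell medium with 0.5% fetal calf serum and no growth factor.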
# [6] = test system: A549; assay: Induction of apoptosis in human A549 cells assessed as viable cells at 1 nM after 48 hrs by annexin V-FITC/propidium iodide staining-based flow cytometric method (reference value: 98.1%); assay type: functional; conditions: A549, 48 h, read-out: Activity; summary of the method: as §2
# [7] = Metabolic stability in Sprague-Dawley rat liver microsomes assessed as compound remaining at 150 mins in presence of NADPH regenerating system by HPLC method; assay type: ADME; conditions: read-out: Stability
# Summary of the method: (§4)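 Rat liver microsomes incubated with compound at 37 ℃ for indicated times in buffer containing NADPH regenerating system; residual parent determined by HPLC.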
# [8] = Selectivity ratio of IC50 for human BJ cells to IC50 for human A549 cells; assay type: ADME, cell-based; conditions: BJ cells versus A549 cells, read-out: Ratio IC50; summary of the method: as §1
# [9] = test system: A2780; assay: Resistance index, ratio of IC50 for human A2780/TAX cells to IC50 for human A2780 cells; assay type: functional
# [10] = test system: A549; assay: Induction of apoptosis in human A549 cells assessed as necrotic cells at 10 nM after 24 hrs by annexin V-FITC/propidium iodide staining-based flow cytometric method (reference value: 0.03%); assay type: functional
# [11] = test system: A549; assay: Disruption of mitochondrial membrane potential in human A549 cells assessed as red fluorescence intensity at 1 nM after 24 hrs by JC1 staining-based flow cytometric method (reference value: 99.2%); assay type: functional
# [12] = test system: A549; assay: Induction of apoptosis in human A549 cells assessed as early apoptotic cells at 3 nM after 48 hrs by annexin V-FITC/propidium iodide staining-based flow cytometric method (reference value: 1.95%); assay type: functional
# [13] = test system: A549; assay: Cell cycle arrest in human A549 cells assessed as decrease in cell level at G1 phase at 1 to 10 nM after 24 to 48 hrs by propidium iodide staining-based flow cytometric analysis; assay type: functional
# Summary of the method: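 A549 cells exposed to compound for 24, 48 or 72 h, then trypsinized and harvested. DNA stained with propidium iodide and analyzed by flow cytometry. Percentage of cells in each cell-cycle phase was quantified from the DNA histograms, with sub-G1 taken as the hypodiploid peak. Performed at least three times; representative experiments shown.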
# [14] = test system: A549; assay: Induction of apoptosis in human A549 cells assessed as late apoptotic cells at 10 nM after 24 hrs by annexin V-FITC/propidium iodide staining-based flow cytometric method (reference value: 0.01%); assay type: functional
# [15] = Metabolic stability in Sprague-Dawley rat liver microsomes assessed as compound remaining at 90 mins in presence of NADPH regenerating system by HPLC method; assay type: ADME; conditions: read-out: Stability
# Summary of the method: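 Test compound incubated with rat liver microsomes at 37 ℃ in buffer containing an NADPH regenerating system for the stated time. Remaining parent compound was quantified by HPLC.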
# [16] = test system: A549; assay: Induction of apoptosis in human A549 cells assessed as necrotic cells at 3 nM after 24 hrs by annexin V-FITC/propidium iodide staining-based flow cytometric method (reference value: 0.03%); assay type: functional
# [17] = target: Tubulin (Sus scrofa, UniProt P02554+P02550); assay: Inhibition of porcine brain tubulin polymerization measured every 60 secs for 60 mins by DAPI staining-based fluorescence assay
# [18] = Cytotoxicity against human HCT8 cells assessed as cell viability after 48 hrs by MTT assay; assay type: functional, cell-based; conditions: HCT-8, 48 h
# Summary of the method: (§5)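 Cancer cell lines treated with compound for 48 h, and viability read by MTT assay. IC50 given as mean ± SD from at least three independent experiments.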
# [19] = target: Tubulin (Sus scrofa) (UniProt P02554+P02550); assay: Inhibition of [3H]-colchicine binding to porcine brain tubulin at 5 uM relative to control
# Summary of the method: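 Competition with [3H]colchicine at 5 μM; test agents at 5 or 1 μM. Mean ± SD of at least three independent experiments.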
# [20] = Selectivity ratio of IC50 for quiescent HUVEC to IC50 for human A549 cells; assay type: ADME, cell-based; conditions: quiescent HUVEC versus A549 cells, read-out: Ratio IC50; summary of the method: as §1
# [21] = test system: A549; assay: Induction of apoptosis in human A549 cells assessed as early apoptotic cells at 3 nM after 24 hrs by annexin V-FITC/propidium iodide staining-based flow cytometric method (reference value: 1.07%); assay type: functional
# [22] = test system: A549; assay: Cytotoxicity against human A549 cells assessed as cell viability after 48 hrs by MTT assay; assay type: functional, cell-based; conditions: A549, 48 h; summary of the method: as §5
# [23] = test system: A549; assay: Induction of apoptosis in human A549 cells assessed as early apoptotic cells at 1 nM after 24 hrs by annexin V-FITC/propidium iodide staining-based flow cytometric method (reference value: 1.07%); assay type: functional
# [24] = test system: BJ; assay: Cytotoxicity against human BJ cells assessed as growth inhibition after 48 hrs by MTT assay; assay type: cell-based; summary of the method: as §3
# [25] = test system: A549; assay: Induction of apoptosis in human A549 cells assessed as late apoptotic cells at 3 nM after 48 hrs by annexin V-FITC/propidium iodide staining-based flow cytometric method (reference value: 0.01%); assay type: functional
# [26] = test system: A549; assay: Disruption of microtubule network in human A549 cells assessed as multinucleation at 10 nM after 24 hrs by Hoechst 33342 staining-based laser scanning confocal microscopic analysis; assay type: cell-based
# Summary of the method: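 A549 cells plated in confocal dishes and incubated with compound for 24 h. Cells were then fixed and stained, and microtubule and spindle organization was imaged by laser confocal microscopy. Experiments done five times; representative results shown.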
# [27] = test system: A549; assay: Induction of apoptosis in human A549 cells assessed as necrotic cells at 10 nM after 48 hrs by annexin V-FITC/propidium iodide staining-based flow cytometric method (reference value: 0.01%); assay type: functional
# [28] = Metabolic stability in Sprague-Dawley rat liver microsomes assessed as compound remaining at 120 mins in presence of NADPH regenerating system by HPLC method; assay type: ADME; conditions: read-out: Stability; summary of the method: as §4
# Tubulin (Sus scrofa), sequence (P02550 whole entry, looked up): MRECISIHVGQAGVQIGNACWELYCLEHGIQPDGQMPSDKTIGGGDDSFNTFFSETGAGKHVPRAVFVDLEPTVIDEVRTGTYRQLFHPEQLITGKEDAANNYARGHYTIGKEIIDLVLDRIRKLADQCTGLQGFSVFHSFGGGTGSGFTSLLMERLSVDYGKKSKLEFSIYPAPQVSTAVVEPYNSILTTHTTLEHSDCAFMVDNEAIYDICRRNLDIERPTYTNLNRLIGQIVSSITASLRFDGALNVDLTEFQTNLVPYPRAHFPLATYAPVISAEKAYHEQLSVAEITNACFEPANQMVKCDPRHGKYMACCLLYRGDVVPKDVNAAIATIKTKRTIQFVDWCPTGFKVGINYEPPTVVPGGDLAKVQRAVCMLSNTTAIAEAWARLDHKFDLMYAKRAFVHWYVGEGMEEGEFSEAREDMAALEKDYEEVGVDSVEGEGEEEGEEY
# Tubulin (Sus scrofa), sequence (P02554 whole entry, looked up): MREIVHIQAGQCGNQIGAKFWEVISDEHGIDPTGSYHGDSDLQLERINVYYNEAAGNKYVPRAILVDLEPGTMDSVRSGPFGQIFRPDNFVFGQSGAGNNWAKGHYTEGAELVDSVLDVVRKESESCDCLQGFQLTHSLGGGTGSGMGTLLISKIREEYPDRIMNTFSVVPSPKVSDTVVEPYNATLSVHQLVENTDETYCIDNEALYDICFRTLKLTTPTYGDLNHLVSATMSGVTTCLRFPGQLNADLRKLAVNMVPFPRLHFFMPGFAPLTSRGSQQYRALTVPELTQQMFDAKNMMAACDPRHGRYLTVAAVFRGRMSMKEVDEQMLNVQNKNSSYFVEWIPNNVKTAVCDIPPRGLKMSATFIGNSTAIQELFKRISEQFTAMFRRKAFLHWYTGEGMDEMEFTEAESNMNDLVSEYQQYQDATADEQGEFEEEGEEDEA
structure (smiles),measurement,setting,value
COc1ccc2c(/C=C(\C)C(=O)c3cc(OC)c(OC)c(OC)c3)c[nH]c2c1,selectivity ratio,[1],891
same,viability at 0.01 µM,[2],60.4%
same,Activity,[3],Active
same,Activity,[4],8.41%
same,IC50,[5],2670 nM
same,viability at 0.001 µM,[6],66.8%
same,remaining at 2.5 h,[7],54.1%
same,selectivity ratio,[8],2970
same,Ratio IC50,[9],12.4
same,Activity,[10],2.94%
same,Activity,[11],97.2%
same,Activity,[12],26.8%
same,Activity,[13],Active
same,Activity,[14],12.41%
same,remaining at 1.5 h,[15],73.7%
same,Activity,[16],1.07%
same,IC50,[17],2680 nM
same,IC50,[18],6 nM
same,inhibition,[19],96%
same,selectivity ratio,[20],54.3
same,Activity,[21],28.6%
same,IC50,[22],3 nM
same,Activity,[23],12.8%
same,IC50,[24],8920 nM
same,Activity,[25],33.4%
same,Activity,[26],Active
same,Activity,[27],8.38%
same,remaining at 2 h,[28],66.3%
